Laboratory results published in ChEMBL document CHEMBL1123153, “Synthesis and antitumor and antiviral properties of 5-alkyl-2'-deoxyuridines, 3',5'-cyclic monophosphates, and neutral cyclic triesters” (1986).
Converted amounts (≈) assume the structure as drawn.

Legend:
Assay type in all cases: functional
[1] = tested on: Vesicular stomatitis virus; test: Antiviral activity against vesicular stomatitis virus
Raji [2] = test: Cytostatic activity against proliferation of Raji/0 cells; conditions: Homo sapiens, read-out: ID50 (the source's name)
Human alphaherpesvirus 1 [3] = test: Antiviral activity against Herpes Simplex Virus-1(KOS)
Human alphaherpesvirus 2 [4] = test: Antiviral activity against Herpes Simplex Virus-2(Lyons)
Vaccinia virus = test: Antiviral activity against vaccinia virus; conditions: Orthopoxvirus vaccinia
Human alphaherpesvirus 1 [5] = test: Antiviral activity against Herpes Simplex Virus-1 (McIntyre)
L1210 [6] = test: Cytostatic activity against proliferation of L1210/0 cells; conditions: Mus musculus, read-out: ID50 (the source's name)
Summary of the method: (§1)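 Murine leukemia L1210 cells: parental L1210/0 and L1210/BdUrd, a thymidine-kinase-deficient mutant selected from L1210/0 by growth in the presence of 260 µg/mL 5-bromo-2'-deoxyuridine. Value is the dose inhibiting tumor cell proliferation by 50% (ID50).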

Human alphaherpesvirus 2 [7] = test: Antiviral activity against Herpes Simplex Virus-2(196)
Raji [8] = test: Cytostatic activity against proliferation of Raji/TK cells; conditions: Homo sapiens, read-out: ID50 (the source's name)
L1210 [9] = test: Cytostatic activity against proliferation of L1210/BdU cells; conditions: Mus musculus, read-out: ID50 (the source's name); summary of the method: as §1
Human alphaherpesvirus 2 [10] = test: Antiviral activity against Herpes Simplex Virus-2(G)
Human alphaherpesvirus 1 [11] = test: Antiviral activity against Herpes Simplex Virus-1(F)
Raji [12] = test: Compound was tested for Cytostatic activity against proliferation of Raji/0 cells (human lymphoblast Raji cells line); conditions: read-out: ID50 (the source's name)
L1210 [13] = test: Compound was tested for Cytostatic activity against proliferation of L1210/BdU cells (thymidine kinase deficient L1210 cell line); conditions: Mus musculus, read-out: ID50 (the source's name); summary of the method: as §1
Raji [14] = test: Compound was tested for Cytostatic activity against proliferation of Raji/TK cells (thymidine kinase deficient Raji cell line); conditions: Homo sapiens, read-out: ID50 (the source's name)
L1210 [15] = test: Compound was tested for Cytostatic activity against proliferation of L1210/0 cells (murine leukemia L1210 cell line); conditions: Mus musculus, read-out: ID50 (the source's name); summary of the method: as §1

Structure (SMILES) | MIC50 [1] [µg/mL] | IC50 (Raji [2]) [µg/mL] | MIC50 (Human alphaherpesvirus 1 [3]) [µg/mL] | MIC50 (Human alphaherpesvirus 2 [4]) [µg/mL] | MIC50 (Vaccinia virus) [µg/mL] | MIC50 (Human alphaherpesvirus 1 [5]) [µg/mL] | IC50 (L1210 [6]) [µg/mL] | MIC50 (Human alphaherpesvirus 2 [7]) [µg/mL] | IC50 (Raji [8]) [µg/mL] | IC50 (L1210 [9]) [µg/mL] | MIC50 (Human alphaherpesvirus 2 [10]) [µg/mL] | MIC50 (Human alphaherpesvirus 1 [11]) [µg/mL] | IC50 (Raji [12]) [µg/mL] | IC50 (L1210 [13]) [µg/mL] | IC50 (Raji [14]) [µg/mL] | IC50 (L1210 [15]) [µg/mL]
CCCc1cn([C@H]2C[C@H](O)[C@@H](CO)O2)c(=O)[nH]c1=O | > 200 | > 500 | 2 (≈ 7.4 µM) | 7 (≈ 25.9 µM) | 200 (≈ 740 µM) | 2 (≈ 7.4 µM) | > 500 | 40 (≈ 148 µM) | > 500 | > 500 | 10 (≈ 37 µM) | 7 (≈ 25.9 µM) | – | – | – | –
CCCCCCc1cn([C@H]2C[C@H](O)[C@@H](CO)O2)c(=O)[nH]c1=O | – | 151 (≈ 483 µM) | > 400 | 300 (≈ 960 µM) | 300 (≈ 960 µM) | 300 (≈ 960 µM) | 172 (≈ 551 µM) | – | 173 (≈ 554 µM) | 195 (≈ 624 µM) | 400 (≈ 1280 µM) | > 400 | – | – | – | –
CCCCCCc1cn([C@H]2C[C@@H]3OP(=O)(O)OC[C@H]3O2)c(=O)[nH]c1=O.N | > 400 | > 500 | > 400 | 300 | > 400 | > 400 | > 500 | > 400 | > 500 | > 500 | > 400 | > 400 | – | – | – | –
CCCCc1cn([C@H]2C[C@@H]3OP(=O)(O)OC[C@H]3O2)c(=O)[nH]c1=O.N | > 400 | 82 | > 400 | 300 | 300 | > 400 | 28.4 | > 400 | 165 | 33.5 | > 400 | > 400 | – | – | – | –
CCCCCc1cn([C@H]2C[C@@H]3OP(=O)(O)OC[C@H]3O2)c(=O)[nH]c1=O.N | > 400 | > 500 | > 400 | > 400 | > 400 | > 400 | > 500 | > 400 | > 500 | > 500 | > 400 | > 400 | – | – | – | –
CCCCc1cn([C@H]2C[C@H](O)[C@@H](CO)O2)c(=O)[nH]c1=O | > 400 | > 500 | 20 (≈ 70.3 µM) | 20 (≈ 70.3 µM) | 300 (≈ 1060 µM) | 20 (≈ 70.3 µM) | > 500 | > 400 | > 500 | > 500 | 150 (≈ 528 µM) | 70 (≈ 246 µM) | – | – | – | –
CCc1cn([C@H]2C[C@@H]3OP(=O)(O)OC[C@H]3O2)c(=O)[nH]c1=O.N | > 400 | 60 | 70 | 7 | 70 | 70 | 55 | 150 | > 500 | > 500 | 10 | 70 | – | – | – | –
CCCCCCCCc1cn([C@H]2C[C@@H]3OP(=O)(O)OC[C@H]3O2)c(=O)[nH]c1=O.N | > 200 | 165 | > 200 | > 200 | 20 | > 200 | 164 | > 200 | 184 | 193 | > 200 | > 200 | – | – | – | –
CCCCCc1cn([C@H]2C[C@H](O)[C@@H](CO)O2)c(=O)[nH]c1=O | > 400 | 334 (≈ 1120 µM) | 20 (≈ 67 µM) | 70 (≈ 235 µM) | 300 (≈ 1010 µM) | 40 (≈ 134 µM) | 476 (≈ 1600 µM) | > 400 | 328 (≈ 1100 µM) | 477 (≈ 1600 µM) | 70 (≈ 235 µM) | 10 (≈ 33.5 µM) | – | – | – | –
CC(C)c1cn([C@H]2C[C@@H]3OP(=O)(O)OC[C@H]3O2)c(=O)[nH]c1=O.N | > 200 | > 500 | > 200 | > 200 | > 200 | > 200 | > 500 | > 200 | > 500 | > 500 | > 200 | > 200 | – | – | – | –
CCCc1cn([C@H]2C[C@@H]3OP(=O)(O)OC[C@H]3O2)c(=O)[nH]c1=O.N | > 400 | > 500 | 150 | 400 | > 400 | 150 | > 500 | > 400 | > 500 | > 500 | 400 | 300 | – | – | – | –
CCCCCCCCc1cn([C@H]2C[C@H](O)[C@@H](CO)O2)c(=O)[nH]c1=O | > 100 | 52 (≈ 153 µM) | > 100 | 100 (≈ 294 µM) | 7 (≈ 20.6 µM) | > 100 | 66 (≈ 194 µM) | > 100 | 140 (≈ 411 µM) | 72 (≈ 212 µM) | 100 (≈ 294 µM) | > 100 | – | – | – | –
O=c1[nH]c(=O)n([C@H]2C[C@H](O)[C@@H](CO)O2)cc1/C=C/Br [BRIVUDINE] | > 400 | – | 0.02 (≈ 0.06 µM) | 1 (≈ 3 µM) | 2 (≈ 6 µM) | 0.02 (≈ 0.06 µM) | – | 100 (≈ 300 µM) | – | – | 1 (≈ 3 µM) | 0.02 (≈ 0.06 µM) | – | – | – | –
CCc1cn([C@H]2C[C@H](O)[C@@H](CO)O2)c(=O)[nH]c1=O [EDOXUDINE] | > 400 | 2.9 (≈ 11.3 µM) | 0.7 (≈ 2.73 µM) | 0.2 (≈ 0.78 µM) | 0.7 (≈ 2.73 µM) | 0.2 (≈ 0.78 µM) | 1.6 (≈ 6.24 µM) | 2 (≈ 7.8 µM) | > 500 | > 500 | 0.4 (≈ 1.56 µM) | 2 (≈ 7.8 µM) | – | – | – | –
CC(C)c1cn([C@H]2C[C@H](O)[C@@H](CO)O2)c(=O)[nH]c1=O [EPERVUDINE] | > 400 | – | 7 (≈ 25.9 µM) | 100 (≈ 370 µM) | 300 (≈ 1110 µM) | 1 (≈ 3.7 µM) | – | 400 (≈ 1480 µM) | – | – | 40 (≈ 148 µM) | 2 (≈ 7.4 µM) | > 500 | > 500 | > 500 | > 500
